KCNK3 inh – human KCNK3 channel inhibition, primary screen | O14649 | CHO-KCNK3 thallium flux, FluxOR fluorescence; stronger effect = lower value | B-score at 10 µM | 340,000 tested, 0.84% active;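 active means B-score under library mean minus 4 SD, starting fluorescence ratio at most library mean plus 5 SD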;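 further: more negative B-score means stronger inhibition of thallium flux through KCNK3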
Target sequence (O14649 whole entry, looked up): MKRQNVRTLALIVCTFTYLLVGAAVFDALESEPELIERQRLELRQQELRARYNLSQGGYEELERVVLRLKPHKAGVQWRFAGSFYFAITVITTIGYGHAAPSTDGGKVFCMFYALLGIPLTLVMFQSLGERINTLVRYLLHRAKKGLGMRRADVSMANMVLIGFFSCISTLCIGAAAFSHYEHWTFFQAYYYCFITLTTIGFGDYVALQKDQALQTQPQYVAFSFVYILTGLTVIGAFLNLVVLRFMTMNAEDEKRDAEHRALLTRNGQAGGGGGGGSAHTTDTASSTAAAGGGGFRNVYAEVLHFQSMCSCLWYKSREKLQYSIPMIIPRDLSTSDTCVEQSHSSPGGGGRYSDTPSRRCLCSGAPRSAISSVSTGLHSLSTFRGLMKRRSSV
KCNQ1 inh – human KCNQ1 channel inhibition | P51787 | CHO-K1 KCNQ1, FluxOR thallium flux fluorescence; stronger effect = higher value | B-score at 10 µM | 310,000 tested, 1.3% active | AID 2642;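 active means compounds whose thallium flux B-score, printed positive for inhibition, exceeds three library SD while starting fluorescence stays within three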;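 further: channel opened by potassium depolarization with thallium stimulus after 20 min compound exposure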
hERG rescue – shields human hERG channel from block by proarrhythmic agents; activation (rescue from dofetilide block), less the hit threshold, % at 10 µM; AID 1511; 310,000 tested, 0.51% active; CHO-hERG, FluxOR thallium flux, dofetilide IC70 present; Q12809;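 active means activation above the mean of controls blocked by dofetilide plus 5 SD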;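 further: thallium influx through hERG after potassium depolarization seen as dye fluorescence rise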
KCNK9 inh – human KCNK9 channel inhibition. HEK293 KCNK9, FluxOR thallium flux fluorescence; stronger effect = lower value. AID 488922. B-score at 10 µM. Q9NPC2. 310,000 tested, 1.2% active;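 active means ratio B-score over 3 SD below the library mean, with starting fluorescence within 5 SD of its mean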;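 further: negative B-score means less thallium flux so channel inhibition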
KCNQ1 pot – potentiators or activators of human KCNQ1 potassium channel. CHO-K1 KCNQ1, thallium flux FluxOR fluorescence; stronger effect = higher value. B-score at 10 µM. 310,000 tested, 0.35% active;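 active means fluorescence ratio B-score, a plate-corrected score, at least three library SD, with initial intensity B-score within 5 SD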
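Medium – assay buffer, equal DMSO in all wells · Material – CHO-K1 cell line with stable KCNQ1 potassium channel expression · Signal – kinetic FluxOR thallium fluorescence, 10-s 1-Hz baseline, 110-s post-stimulus read · Compound – single concentration per compound, DMSO matched to controls · Schedule – 37 °C overnight plating, 90-min dark dye load, 20-min compound pretreatment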
An asterisk follows results filed as active; i = inactive; nt = not tested or not shown. Compounds with a hit are over-represented: about 3.1% of the library has one in this group of screens.

SMILES	KCNK3 inh	KCNQ1 inh	hERG rescue	KCNK9 inh	KCNQ1 pot
CC(C)(C)S(=O)(=O)N1Cc2ccc(CO)cc2[C@@H]1CCO	i	nt	nt	nt	nt
CCOC(=O)c1ccccc1NC(=O)N1CCn2c(C)ccc2C1CC (stereo unspecified)	i	i	-14	i	i
COc1ccc(-c2cc(C(F)(F)F)n3nc(C(=O)N4CCCCC4)cc3n2)cc1	i	i	-4	i	i
CC(=O)c1ccc(N2C(=O)C3C(C2=O)C(C(=O)c2ccc(Cl)cc2)N2CCCC32)cc1 (stereo unspecified)	nt	8*	-20	i	i
Cc1ccc(/C=C2\SC(=S)N(/N=C/c3cc([N+](=O)[O-])ccc3O)C2=O)o1	i	6*	-3	i	i
COc1ccccc1NC(=O)C1CCCN(S(=O)(=O)c2ccc3c(c2)CC(C)N3C(C)=O)C1 (stereo unspecified)	i	i	-8	i	i
Cc1cc(C)cc(NC(=O)CSc2nc3nc(C)cc(C)c3c(=O)[nH]2)c1	i	nt	nt	nt	nt
Cc1nnc(NC(=O)c2sc3nc(-c4cccs4)cc(C(F)(F)F)c3c2N)s1	i	6*	-19	i	i
COc1cc(NC(=O)CSc2nc(C)c(C)c(C)n2)cc(OC)c1	i	i	7.5*	i	i
COC(=O)c1ccc(/C=C/c2ccc3cccc(OC)c3n2)cc1	i	i	44*	i	i
N/C(=N\O)c1ccc(NC(=O)c2cccs2)cc1	i	i	46*	i	i
NC(=O)C1CCN(C(=O)CSc2nc3ccccc3s2)CC1	i	i	5.6*	i	i
O=C(NC(=S)Nc1ccccc1N1CCCCC1)c1ccc(-c2cccc([N+](=O)[O-])c2)o1	i	i	-9	i	i
CCc1ccc2nc(NC(=O)c3cc(C)on3)sc2c1	i	i	9.4*	i	29*
CN1CCN(CCCN2c3ccccc3Sc3ccc(C(F)(F)F)cc32)CC1	i	6*	-23	i	i
N#C/C(=C\c1ccccc1[N+](=O)[O-])C(=O)NCc1ccccc1	i	6*	-15	i	i
CC(=O)OC(C(=O)NCS(=O)(=O)c1ccc(C)cc1)c1cccnc1 (stereo unspecified)	i	i	4.8*	i	i
CCC(C(=O)Nc1cccc(S(=O)(=O)N(C)c2ccccc2)c1)c1ccccc1 (stereo unspecified)	-9.9*	nt	nt	nt	nt
O=C(Nc1ccc(C(=O)N2CCCC2)cc1)C1CC1	i	nt	nt	nt	nt
CC(/C=N/n1c(C2CCCCC2)n[nH]c1=S)=C\c1ccccc1	i	i	-8	i	21*
FC(F)(F)c1cccc(NC(=S)Nc2cccc(NC(=S)Nc3cccc(C(F)(F)F)c3)n2)c1	i	8*	-14	i	i
O=C(Nc1ccccc1)c1cc(S(=O)(=O)NCc2ccncc2)ccc1Cl	i	i	-20	i	i
Cc1ccc2nc(C3CCCCC3)[nH]c2c1	i	i	-7	i	i
COC(=O)[C@H](CC(C)C)NC(=O)N1CCC(C)CC1	i	i	-7	i	i
CCN(CC)c1ccc(NC(=S)NC(=O)c2cccs2)cc1	i	i	6.5*	i	i
SMILES	KCNK3 inh	KCNQ1 inh	hERG rescue	KCNK9 inh	KCNQ1 pot
CC1(C)SC(=S)N(/N=C/c2ccccc2)C1N(O)C(=O)Nc1ccc([N+](=O)[O-])cc1 (stereo unspecified)	i	i	5.8*	i	i
Cc1cccc(NC(=O)CCc2c(C)nc3ncnn3c2C)n1	i	i	6.4*	i	i
CC(C)(C)C(=O)c1no[n+]([O-])c1/C(=N/O)C(C)(C)C	i	6*	-10	i	i
CC(C)CCN1C(=O)c2ccc(C(=O)Nc3ccc(Br)cc3C(=O)O)cc2C1=O	i	6*	-2	i	i
O=C(NC(=S)N1CCN(C/C=C/c2ccccc2)CC1)c1cccnc1	i	i	-10	i	i
COc1cccc(=O)c2c(C)n(-c3ccc(C(=O)O)cc3)c(C)c12	i	i	-6	i	i
O=C(c1cccc(-c2ccccc2F)c1)N1CC[C@@H](N2CCC(O)CC2)[C@H](O)C1	i	i	-12	i	i
Cc1c(Cl)cccc1NC(=O)CN1CCC(C(O)(c2ccccc2)c2ccccc2)CC1	i	11*	-14	i	i
O=C(NCc1nc2ccccc2[nH]1)c1ccc(S(=O)(=O)N2CCCC2)cc1	i	i	8.1*	i	i

Assay outcomes as filed in PubChem BioAssay.
